Assay results reported in ChEMBL document CHEMBL5724801, “EUbOPEN Chemogenomics Library - Multiplex” (2024).
Where “and” joins values, the source holds several entries; their conditions need not be identical. Equal values may be shown once.

System: HEK-293T
Assay: Multiplex assay against HEK293T
Assay type: toxicity, cell-based
Details: human
Procedure, shortened: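 Cells were classed with CellPathfinder machine-learning gating, first as Hoechst high-intensity objects or normal cells, then (normal cells) as healthy, pyknosed or fragmented nuclei, and finally (pyknosed cells) as mitotic or apoptotic. Staining of live cells at seeding used Hoechst33342, BioTracker Green Microtubule Cytoskeleton Dye, MitoTracker Red and Annexin V Alexa Fluor 680, with imaging on a CQ1 microscope at 37°C and 5% CO2 after compound addition. Tubulin, mitochondrial-mass and membrane-permeability phenotypes are per cents of healthy-nucleus cells.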

[1] = 12 h, 1 µM, compound concentration 1 uM
[2] = 12 h, 10 µM, compound concentration 10 uM
[3] = 24 h, 1 µM, compound concentration 1 uM
[4] = 24 h, 10 µM, compound concentration 10 uM
[5] = 48 h, 1 µM, compound concentration 1 uM
[6] = 48 h, 10 µM, compound concentration 10 uM

With C[C@H](NC(=O)CNC(=O)c1cccc(Cl)c1)c1ccccc1 the “Population Apoptotic (%)” value [1] was 33% and 48%, the “Population Fragmented Nuclei (%)” value [1] was 5% and 6% and the “Population Healthy Nuclei (%)” value [1] was 79% and 84%. For the same compound, the “Population Hoechst High Intensity Objects (%)” value [1] was 8% and 4%, the “Population Membrane Permeable-Phenotype (%)” value [1] was 0% and the “Population Mitochondria Different-Phenotype (%)” value [1] was 39% and 52%. For the same compound, the “Population Mitotic Cells (%)” value [1] was 66% and 51%, the “Population Normal (%)” value [1] was 91% and 95% and the “Population Pyknosed Nuclei (%)” value [1] was 15% and 9%. The “Population Tubulin-Different-Phenotype (%)” value [1] was 29% and 17%, the “Total Cell Count” value [1] was 449 and 384 and the “Population Apoptotic (%)” value [2] was 41% and 58%. For the same compound, the “Population Fragmented Nuclei (%)” value [2] was 6% and 7%, the “Population Healthy Nuclei (%)” value [2] was 76% and 77% and the “Population Hoechst High Intensity Objects (%)” value [2] was 7% and 13%. The “Population Membrane Permeable-Phenotype (%)” value [2] was 0%, the “Population Mitochondria Different-Phenotype (%)” value [2] was 54% and 61% and the “Population Mitotic Cells (%)” value [2] was 58% and 41%. The “Population Normal (%)” value [2] was 92% and 86%, the “Population Pyknosed Nuclei (%)” value [2] was 17% and 15% and the “Population Tubulin-Different-Phenotype (%)” value [2] was 39% and 33%. For the same compound, the “Total Cell Count” value [2] was 362 and 272, the “Population Apoptotic (%)” value [3] was 23% and 45% and the “Population Fragmented Nuclei (%)” value [3] was 9% and 7%. The “Population Healthy Nuclei (%)” value [3] was 80% and 84%, the “Population Hoechst High Intensity Objects (%)” value [3] was 4% and 2% and the “Population Membrane Permeable-Phenotype (%)” value [3] was 1% and 0%. For the same compound, the “Population Mitochondria Different-Phenotype (%)” value [3] was 25% and 32%, the “Population Mitotic Cells (%)” value [3] was 76% and 54% and the “Population Normal (%)” value [3] was 95% and 97%. For the same compound, the “Population Pyknosed Nuclei (%)” value [3] was 10% and 7%, the “Population Tubulin-Different-Phenotype (%)” value [3] was 15% and 9% and the “Total Cell Count” value [3] was 646 and 476. The “Population Apoptotic (%)” value [4] was 43% and 58%, the “Population Fragmented Nuclei (%)” value [4] was 9% and 10% and the “Population Healthy Nuclei (%)” value [4] was 77% and 78%. The “Population Hoechst High Intensity Objects (%)” value [4] was 4% and 9%, the “Population Membrane Permeable-Phenotype (%)” value [4] was 0% and the “Population Mitochondria Different-Phenotype (%)” value [4] was 39% and 49%. The “Population Mitotic Cells (%)” value [4] was 56% and 41%, the “Population Normal (%)” value [4] was 95% and 90% and the “Population Pyknosed Nuclei (%)” value [4] was 12% and 11%. The “Population Tubulin-Different-Phenotype (%)” value [4] was 25% and 19%, the “Total Cell Count” value [4] was 505 and 303 and the “Population Apoptotic (%)” value [5] was 19% and 30%. For the same compound, the “Population Fragmented Nuclei (%)” value [5] was 13%, the “Population Healthy Nuclei (%)” value [5] was 80% and 81% and the “Population Hoechst High Intensity Objects (%)” value [5] was 3% and 2%. For the same compound, the “Population Membrane Permeable-Phenotype (%)” value [5] was 0% and 2%, the “Population Mitochondria Different-Phenotype (%)” value [5] was 15% and 16% and the “Population Mitotic Cells (%)” value [5] was 80% and 70%. For the same compound, the “Population Normal (%)” value [5] was 96% and 97%, the “Population Pyknosed Nuclei (%)” value [5] was 5% and the “Population Tubulin-Different-Phenotype (%)” value [5] was 12% and 6%. For the same compound, the “Total Cell Count” value [5] was 984 and 606, the “Population Apoptotic (%)” value [6] was 44% and 35% and the “Population Fragmented Nuclei (%)” value [6] was 15% and 19%. The “Population Healthy Nuclei (%)” value [6] was 77% and 72%, the “Population Hoechst High Intensity Objects (%)” value [6] was 1% and 2% and the “Population Membrane Permeable-Phenotype (%)” value [6] was 0%. The “Population Mitochondria Different-Phenotype (%)” value [6] was 26% and 28%, the “Population Mitotic Cells (%)” value [6] was 55% and 64% and the “Population Normal (%)” value [6] was 98% and 97%. For the same compound, the “Population Pyknosed Nuclei (%)” value [6] was 7%, the “Population Tubulin-Different-Phenotype (%)” value [6] was 18% and 16% and the “Total Cell Count” value [6] was 735 and 462.

Cc1ccccc1C(=O)Nc1ccc(C(=O)N2CCCC(N(C)C)c3ccccc32)cc1.Cl (configuration not stated) was tested, and the “Population Apoptotic (%)” value [1] was 18% and 53%, the “Population Fragmented Nuclei (%)” value [1] was 6% and 5% and the “Population Healthy Nuclei (%)” value [1] was 80% and 79%. The “Population Hoechst High Intensity Objects (%)” value [1] was 8% and 6%, the “Population Membrane Permeable-Phenotype (%)” value [1] was 0% and the “Population Mitochondria Different-Phenotype (%)” value [1] was 51% and 72%. For the same compound, the “Population Mitotic Cells (%)” value [1] was 81% and 46%, the “Population Normal (%)” value [1] was 91% and 93% and the “Population Pyknosed Nuclei (%)” value [1] was 12% and 14%. The “Population Tubulin-Different-Phenotype (%)” value [1] was 33% and 29%, the “Total Cell Count” value [1] was 519 and 412 and the “Population Apoptotic (%)” value [2] was 53% and 64%. The “Population Fragmented Nuclei (%)” value [2] was 6% and 8%, the “Population Healthy Nuclei (%)” value [2] was 70% and 72% and the “Population Hoechst High Intensity Objects (%)” value [2] was 8% and 15%. The “Population Membrane Permeable-Phenotype (%)” value [2] was 0%, the “Population Mitochondria Different-Phenotype (%)” value [2] was 74% and 82% and the “Population Mitotic Cells (%)” value [2] was 46% and 35%. For the same compound, the “Population Normal (%)” value [2] was 91% and 84%, the “Population Pyknosed Nuclei (%)” value [2] was 22% and 18% and the “Population Tubulin-Different-Phenotype (%)” value [2] was 60% and 61%. For the same compound, the “Total Cell Count” value [2] was 233 and 285, the “Population Apoptotic (%)” value [3] was 31% and 30% and the “Population Fragmented Nuclei (%)” value [3] was 11% and 5%. The “Population Healthy Nuclei (%)” value [3] was 79% and 83%, the “Population Hoechst High Intensity Objects (%)” value [3] was 5% and 4% and the “Population Membrane Permeable-Phenotype (%)” value [3] was 0%. For the same compound, the “Population Mitochondria Different-Phenotype (%)” value [3] was 28% and 52%, the “Population Mitotic Cells (%)” value [3] was 68% and 69% and the “Population Normal (%)” value [3] was 94% and 95%. The “Population Pyknosed Nuclei (%)” value [3] was 8% and 11%, the “Population Tubulin-Different-Phenotype (%)” value [3] was 17% and 19% and the “Total Cell Count” value [3] was 727 and 567. For the same compound, the “Population Apoptotic (%)” value [4] was 41% and 44%, the “Population Fragmented Nuclei (%)” value [4] was 8% and 7% and the “Population Healthy Nuclei (%)” value [4] was 70% and 73%. For the same compound, the “Population Hoechst High Intensity Objects (%)” value [4] was 7% and 14%, the “Population Membrane Permeable-Phenotype (%)” value [4] was 0% and the “Population Mitochondria Different-Phenotype (%)” value [4] was 71% and 83%. For the same compound, the “Population Mitotic Cells (%)” value [4] was 58% and 55%, the “Population Normal (%)” value [4] was 92% and 85% and the “Population Pyknosed Nuclei (%)” value [4] was 21% and 18%. The “Population Tubulin-Different-Phenotype (%)” value [4] was 46%, the “Total Cell Count” value [4] was 268 and 285 and the “Population Apoptotic (%)” value [5] was 13% and 34%. For the same compound, the “Population Fragmented Nuclei (%)” value [5] was 13% and 10%, the “Population Healthy Nuclei (%)” value [5] was 78% and 82% and the “Population Hoechst High Intensity Objects (%)” value [5] was 2% and 4%. The “Population Membrane Permeable-Phenotype (%)” value [5] was 1% and 0%, the “Population Mitochondria Different-Phenotype (%)” value [5] was 24% and 30% and the “Population Mitotic Cells (%)” value [5] was 86% and 65%. For the same compound, the “Population Normal (%)” value [5] was 97% and 95%, the “Population Pyknosed Nuclei (%)” value [5] was 8% and 6% and the “Population Tubulin-Different-Phenotype (%)” value [5] was 17% and 14%. For the same compound, the “Total Cell Count” value [5] was 1095 and 722, the “Population Apoptotic (%)” value [6] was 55% and 63% and the “Population Fragmented Nuclei (%)” value [6] was 10% and 9%. For the same compound, the “Population Healthy Nuclei (%)” value [6] was 69% and 77%, the “Population Hoechst High Intensity Objects (%)” value [6] was 6% and the “Population Membrane Permeable-Phenotype (%)” value [6] was 0%. For the same compound, the “Population Mitochondria Different-Phenotype (%)” value [6] was 69% and 72%, the “Population Mitotic Cells (%)” value [6] was 44% and 36% and the “Population Normal (%)” value [6] was 93%. For the same compound, the “Population Pyknosed Nuclei (%)” value [6] was 20% and 12%, the “Population Tubulin-Different-Phenotype (%)” value [6] was 49% and 41% and the “Total Cell Count” value [6] was 283 and 314.
